From PMC3868989 (Pharmaceutical research, 2012)
pIC50: −log10 of the molar value. Converted amounts (≈) assume the structure as drawn.

Assays:
[1] = Pharmacokinetics and tissue distribution; assay type: in vivo; settings: mice, single i.v. dose CDF 5.0 mg/mice, at 2 h
Outline: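 Female ICR-SCID mice, 8–10 weeks old, were starved overnight. Each received a single i.v. dose: test compound 5.0 mg/mouse, or its β-cyclodextrin 1:2 complex at 12.5 mg/mouse (5.0 mg equivalent). Vehicle was 1:1 ethanol/polysorbate 80 diluted tenfold with 5% glucose. About 200 μL blood was taken by cardiac puncture for serum. Pancreas was PBS-washed, blotted and weighed. Samples were stored at −80°C and quantified by validated LC-MS/MS.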

[2] = Water solubility study of CDF and CDF-β-cyclodextrin complexes; assay type: physicochemical; settings: distilled water, ambient temperature, shaken 2 h, UV 365 nm
Outline: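 The complex was made by kneading the components at 2:1 molar ratio in alcohol/water for 1 h. It was dried at 45°C for 24 h, powdered and sieved (#80). Excess test compound or complex was dispersed in 25 ml distilled water and shaken 2 h at ambient temperature to equilibrium. Solutions were passed through a 0.22-μm filter and diluted with methanol. Absorbance was read at 365 nm.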

[3] = system: breast cancer cells MDA-MB-231; assay: MTT cell growth assay, MDA-MB-231; assay type: cell-based; settings: MDA-MB-231 cells, 72 h treatment
Outline: (§1)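 Cells grown at 37°C under humidified 5% CO2. BxPC-3 and MDA-MB-231 were in DMEM with 10% FBS, and PC3 was in RPMI with 10% FBS. Lines were STR-authenticated. Cells were seeded in 96-well plates and dosed 24 h after seeding. After 72 h, MTT 0.5 mg/ml was added for 2 h at 37°C. Medium was replaced with DMSO for 30 min at room temperature before reading absorbance. Eight replicate wells per treatment; each experiment run at least three times.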

[4] = system: prostate cancer cells PC3; assay: MTT cell growth assay, PC3; assay type: cell-based; settings: 72 h treatment
Outline: as §1

[5] = Phase solubility analysis; assay type: physicochemical; settings: in presence of β-cyclodextrin 0-20 mM, water, 30 ± 2°C, 72 h
[6] = pancreas of mice; cited from earlier work
[7] = system: pancreatic cancer cells BxPC-3; assay: MTT cell growth assay, BxPC-3; assay type: cell-based; settings: BxPC-3 cells, 72 h treatment
Outline: as §1

COc1cc(/C=C/C(=O)C(=Cc2ccc(F)c(F)c2)C(=O)/C=C/c2ccc(O)c(OC)c2)ccc1O [CDF, 3,4-difluorobenzo curcumin]
concentration in pancreas [1]: ~ 300 ng/g | concentration in serum [1]: ~ 6 ng/ml | water solubility [2]: 0.014 mg/mL (≈ 28.4 µM) | pIC50 [3]: 6.49 | pIC50 [4]: 6.59 | phase solubility diagram type [5]: AN type | levels in pancreas relative to curcumin [6]: 10 times | pIC50 [7]: 6.46
